Reference: ChEMBL document CHEMBL1147403, “MexAB-OprM specific efflux pump inhibitors in Pseudomonas aeruginosa. Part 3: Optimization of potency in the pyridopyrimidine series through the application of a pharmacophore model” (2004)

How the values were obtained:
Assay type in all cases: functional
Pseudomonas aeruginosa [1] = assay: Minimum inhibitory concentration against Pseudomonas aeruginosa in presence of aztreonam substrate and with out human serum albumin, (100% growth inhibition)
In short: (§1)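 Potentiation of aztreonam, a MexAB-OprM substrate, against P. aeruginosa PAM1723 (MexAB-OprM overexpressed; MexCD-OprJ and MexEF-OprN genetically disrupted). Run without HSA and with 0.125% human serum albumin. Value is the inhibitor concentration (µg/mL) giving 8-fold potentiation (MPC8).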

Pseudomonas aeruginosa [2] = assay: Minimum inhibitory concentration against Pseudomonas aeruginosa in presence of LVFX substrate, (100% growth inhibition)
In short: (§2)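 Potentiation of levofloxacin (LVFX), a MexAB-OprM substrate, against P. aeruginosa PAM1723 (MexAB-OprM overexpressed; MexCD-OprJ and MexEF-OprN genetically disrupted). Value is the inhibitor concentration (µg/mL) giving 4-fold (MPC4) or 8-fold (MPC8) potentiation.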

Pseudomonas aeruginosa [3] = assay: Minimum inhibitory concentration against Pseudomonas aeruginosa in presence of aztreonam substrate and with 0.125% human serum albumin, (100% growth inhibition); in short: as §1
Pseudomonas aeruginosa [4] = assay: Intrinsic antibacterial activity against Pseudomonas aeruginosa
In short: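 Tested alone for antibacterial activity against P. aeruginosa PAM1723, a strain that overexpresses the MexAB-OprM pump and has MexCD-OprJ and MexEF-OprN genetically disrupted; MIC in µg/mL.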

Pseudomonas aeruginosa [5] = assay: Minimum inhibitory concentration Pseudomonas aeruginosa in presence of LVFX substrate, (100% growth inhibition); in short: as §2
Rattus norvegicus = species on record: Rattus norvegicus; assay: Serum protein binding of compound was evaluated using rat serum

Row | Compound | MPC8 (Pseudomonas aeruginosa [1]) | MPC8 (Pseudomonas aeruginosa [2]) | MPC8 (Pseudomonas aeruginosa [3]) | MIC (Pseudomonas aeruginosa [4]) | MPC4 (Pseudomonas aeruginosa [5]) | Binding (Rattus norvegicus)
1 | CC(C)c1csc(CCc2ccn3c(=O)c(/C=C/C(=O)O)c(N4CCCCC4)nc3c2)n1 | 4 µg/mL | 4 µg/mL | 8 µg/mL | > 320 mg/L | 0.5 µg/mL | 
2 | CC(C)c1csc(CCc2ccn3c(=O)c(CCC(=O)O)c(N4CCCC(O)C4)nc3c2)n1 (centres undefined) | >128 µg/mL | >128 µg/mL |  | > 320 mg/L | 32 µg/mL | 
3 | CC(C)c1csc(CCc2ccn3c(=O)c(/C=C/C(=O)O)c(NCc4ccccn4)nc3c2)n1 | 32 µg/mL | 128 µg/mL | 32 µg/mL | > 320 mg/L | 16 µg/mL | 
4 | CC(C)c1csc(CCc2ccn3c(=O)c(/C=C/C(=O)O)c(N4CC[C@@H](N(C)C)C4)nc3c2)n1 | 128 µg/mL | 128 µg/mL | 64 µg/mL | > 320 mg/L | 8 µg/mL | 69.3%
5 | CC(C)c1csc(CCc2ccn3c(=O)c(/C=C/C(=O)O)c(N4CCCCC4CO)nc3c2)n1 (centres undefined) | 64 µg/mL | 64 µg/mL | 64 µg/mL | > 320 mg/L | 8 µg/mL | 
6 | CC(C)c1csc(CCc2ccn3c(=O)c(C#CC(=O)O)c(N4CCOCC4)nc3c2)n1 | 8 µg/mL | 16 µg/mL | 16 µg/mL | > 320 mg/L | 2 µg/mL | 
7 | CC(C)c1csc(CCc2ccn3c(=O)c(/C=C/C(=O)O)c(N[C@H]4CC[C@H](O)CC4)nc3c2)n1 | >64 µg/mL | >64 µg/mL | >64 µg/mL | > 320 mg/L | 16 µg/mL | 
8 | CCCC(CC)Nc1nc2cc(CCc3nc(C(C)C)cs3)ccn2c(=O)c1/C=C/C(=O)O (centres undefined) | 32 µg/mL | 16 µg/mL | 32 µg/mL | > 320 mg/L | 2 µg/mL | 
9 | CC(C)c1csc(CCc2ccn3c(=O)c(/C=C/C(=O)O)c(N4CCN(C)CC4)nc3c2)n1 | 16 µg/mL | 32 µg/mL | 32 µg/mL | > 320 mg/L | 8 µg/mL | 67.8%
10 | CC(C)c1csc(CCc2ccn3c(=O)c(/C=C/C(=O)O)c(N4CCOCC4)nc3c2)n1 | 16 µg/mL | 16 µg/mL | 32 µg/mL | > 320 mg/L | 2 µg/mL | 92%
11 | CC(C)c1csc(CCc2ccn3c(=O)c(/C=C/C(=O)O)c(N[C@H](CO)[C@@H](O)c4ccccc4)nc3c2)n1 (single isomer, unassigned) | 64 µg/mL | 64 µg/mL | 64 µg/mL | > 320 mg/L | 8 µg/mL | 
12 | CC(C)c1csc(/C=C/c2cccc(NC(=O)Cc3ccccc3C(=O)O)c2)n1 | 2 µg/mL | 2 µg/mL | 16 µg/mL | > 320 mg/L | 1 µg/mL | >98%
13 | CC(C)c1csc(CCc2ccn3c(=O)c(/C=C/C(=O)O)c(N4CCCC(N(C)C)C4)nc3c2)n1 (centres undefined) | >128 µg/mL | 128 µg/mL | 128 µg/mL | > 320 mg/L | 8 µg/mL | 
14 | CC(C)c1csc(CCc2ccn3c(=O)c(-c4nnn[nH]4)cnc3c2)n1 | 16 µg/mL | >16 µg/mL | 16 µg/mL | > 320 mg/L | >16 µg/mL | 81.5%
15 | CC(C)c1csc(CCc2ccn3c(=O)c(/C=C/C(=O)O)c(N4CCC(N(C)C)CC4)nc3c2)n1 | 128 µg/mL | >128 µg/mL | 128 µg/mL | > 320 mg/L | 32 µg/mL | 
